IC50, Activity and inhibition data for 1 compound are collected here from ChEMBL document CHEMBL4825680, “Structure-based discovery of potent and selective small-molecule inhibitors targeting signal transducer and activator of transcription 3 (STAT3)” (Eur J Med Chem, 2021).

Each structure is given as a SMILES string. Active and inactive are the calls of the source. The calls are words filed in the database; no cut-off is given here.

One series concerns MGC-803. In words: Antiproliferative activity against human MGC-803 cells. The class given is functional, cell-based.
The next series has as its system A549. The series is described as follows: Antiproliferative activity against human A549 cells. It counts as functional, cell-based.
The subject of series [1] is MDA231-LM2-4175. The series is described as follows: Antitumor activity against human MDA231-LM2-4175 cells xenografted in mouse assessed as reduction in pY705-STAT3 expression at 5 to 15 mg/kg, iv administered once daily for 20 days by Western blotting analysis. Particulars: dose 5-15 mg/kg, time 20.0 day. It counts as functional, organism-based. (In xenograft studies the graft and the host belong to different species.)

In series [2] the target is T1, Signal transducer and activator of transcription 3 (Homo sapiens, UniProt P40763). In words: Inhibition of STAT3 phosphorylation at Tyr705 residue in human MDA231-LM2-4175 cells after 3 hrs by Western blotting analysis. The class given is cell-based. Particulars: dose 0.3-3 µM. On the technique in general: Immunoblotting shows a protein as a band on a membrane.
T1 sequence (P40763 whole entry): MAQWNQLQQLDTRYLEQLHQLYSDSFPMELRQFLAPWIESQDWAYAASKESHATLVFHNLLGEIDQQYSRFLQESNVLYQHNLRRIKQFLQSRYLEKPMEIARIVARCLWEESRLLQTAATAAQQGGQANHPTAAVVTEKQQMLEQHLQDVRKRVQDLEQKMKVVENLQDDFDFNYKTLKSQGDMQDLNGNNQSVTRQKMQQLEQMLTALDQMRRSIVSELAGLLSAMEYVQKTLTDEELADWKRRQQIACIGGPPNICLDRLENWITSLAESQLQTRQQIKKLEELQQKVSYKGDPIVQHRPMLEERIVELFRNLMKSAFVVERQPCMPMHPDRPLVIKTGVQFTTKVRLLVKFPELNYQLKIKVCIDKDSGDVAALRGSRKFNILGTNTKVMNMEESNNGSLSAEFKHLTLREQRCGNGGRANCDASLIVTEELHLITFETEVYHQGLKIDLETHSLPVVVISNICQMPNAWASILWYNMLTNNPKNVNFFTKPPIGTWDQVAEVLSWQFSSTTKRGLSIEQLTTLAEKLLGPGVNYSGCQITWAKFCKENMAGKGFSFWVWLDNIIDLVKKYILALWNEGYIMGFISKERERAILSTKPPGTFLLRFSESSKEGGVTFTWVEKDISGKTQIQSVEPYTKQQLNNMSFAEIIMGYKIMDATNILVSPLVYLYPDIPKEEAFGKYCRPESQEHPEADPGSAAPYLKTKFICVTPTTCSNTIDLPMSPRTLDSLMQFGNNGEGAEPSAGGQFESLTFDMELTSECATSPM
In the next series the test system is MDA-MB-231. The series is described as follows: Effect on total STAT1 level in human MDA-MB-231 cells at 0.3 to 3 uM after 3 hrs by Western blotting analysis. It counts as functional, cell-based. The following applies: dose 0.3-3 µM. The procedure, abridged:
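Breast cancer cells were treated with vehicle (0.1% DMSO) or compound, then lysed in RIPA with PMSF and phosphatase inhibitors. 20–50 μg protein was run on 8 or 12% SDS-PAGE, blotted to PVDF, blocked in 5% BSA, probed with primary antibodies overnight at 4 °C, then HRP secondaries, with ECL detection.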

In series [3] the target is T2, Signal transducer and activator of transcription 5A (Homo sapiens) (UniProt P42229).
T2 sequence (whole entry): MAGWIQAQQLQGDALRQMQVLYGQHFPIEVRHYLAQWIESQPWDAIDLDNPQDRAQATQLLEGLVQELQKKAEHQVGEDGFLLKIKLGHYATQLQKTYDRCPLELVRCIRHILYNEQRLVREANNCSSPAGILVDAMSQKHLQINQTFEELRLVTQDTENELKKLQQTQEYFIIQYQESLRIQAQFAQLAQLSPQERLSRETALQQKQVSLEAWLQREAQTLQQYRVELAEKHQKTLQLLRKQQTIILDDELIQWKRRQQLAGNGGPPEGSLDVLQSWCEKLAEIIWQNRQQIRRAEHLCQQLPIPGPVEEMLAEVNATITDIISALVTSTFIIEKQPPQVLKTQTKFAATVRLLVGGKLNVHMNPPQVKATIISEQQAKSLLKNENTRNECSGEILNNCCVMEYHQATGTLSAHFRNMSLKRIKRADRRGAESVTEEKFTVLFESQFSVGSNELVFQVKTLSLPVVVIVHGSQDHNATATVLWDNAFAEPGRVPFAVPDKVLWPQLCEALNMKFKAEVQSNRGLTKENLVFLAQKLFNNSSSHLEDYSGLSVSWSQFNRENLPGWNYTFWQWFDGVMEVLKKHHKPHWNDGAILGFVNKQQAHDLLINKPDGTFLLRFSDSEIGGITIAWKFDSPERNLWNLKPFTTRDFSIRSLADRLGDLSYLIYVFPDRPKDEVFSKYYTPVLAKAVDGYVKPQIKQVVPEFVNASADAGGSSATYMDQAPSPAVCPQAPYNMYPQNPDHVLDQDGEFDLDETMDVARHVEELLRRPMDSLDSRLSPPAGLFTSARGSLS
In words: Inhibition of STAT5 DNA binding in human MDA-MB-231 cells at 3 uM after 3 hrs by EMSA analysis. The class given is cell-based. The gist of the method: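 Cells exposed to vehicle or compound for 3 h. Nuclear extracts prepared and BCA-quantified. Nuclear protein (8–10 µg) incubated with biotinylated STAT3 or STAT5 probe, resolved on 6% native polyacrylamide gel, transferred to nylon membrane and detected with a gel-shift kit.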
(In general: Mobility shift assays separate free from complexed probe on a gel.)

For series [4], the target named is T1, Signal transducer and activator of transcription 3. The series is described as follows: Inhibition of STAT3 in human HCC70 cells assessed as downregulation of Bcl-xL expression at 0.3 to 3 uM after 24 hrs by western blot analysis. The class given is cell-based. The following applies: dose 0.3-3 µM. The procedure, abridged:
(§1)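 TNBC cells given vehicle (0.1% DMSO) or graded compound levels for 24 h, lysed in RIPA with PMSF and phosphatase inhibitors. BCA-quantified lysate (20–50 µg) run on SDS-PAGE, transferred to PVDF, blocked in 5% BSA. Probed overnight at 4 °C for Bcl-xL, Mcl-1 and c-Myc, with β-actin. HRP secondary, ECL detection. Three independent experiments.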

For series [5] the target is unchanged. In words: Inhibition of STAT3 in human MDA231-LM2-4175 cells assessed as downregulation of Mcl-1 expression at 0.3 to 3 uM after 24 hrs by western blot analysis. The class given is cell-based. The following applies: dose 0.3-3 µM. The gist of the method:
as §1

A further series has as its system MCF7. In words: Antiproliferative activity against human MCF7 cells assessed as reduction in cell viability after 72 hrs by CCK8 assay. The class given is functional, cell-based. The following applies: MCF7, 72 h. The gist of the method: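 Cells seeded at 1000–8000 per well were grown overnight, then exposed to 0.1–100 μM compound or 0.1% DMSO vehicle for 72 h. CCK-8 was added for 0.5–4 h at 37 °C and absorbance read at 480 nm. Viability = (OD compound − blank)/(OD vehicle − blank) × 100, with medium as blank. IC50 fitted from three independent experiments.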

A further series relates to MDA-MB-468. In words: Inhibition of colony formation in human MDA-MB-468 cells at 0.3 uM after 10 to 15 days by crystal violet staining based assay. It counts as functional, cell-based. Particulars: time 10-15 day. The gist of the method:
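Cells seeded at 0.5×10^3–1×10^3 per well; compound added the next day. Medium and compound renewed every 2–3 days. After about 10–15 days, colonies fixed with 4% paraformaldehyde, stained with crystal violet, scanned and quantified by image analysis. Triplicate.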

A short description of series [6]: Induction of apoptosis in human MDA231-LM2-4175 cells assessed as necrotic cells at 1 uM after 48 hrs by Annexin-V-FITC/propidium iodide staining based flow cytometric analysis (reference value: 0.531%). The class given is functional.
The test system of series [7] is MDA231-LM2-4175. The series is described as follows: Induction of apoptosis in human MDA231-LM2-4175 cells assessed as increase in caspase-7 cleavage at 1 uM after 48 hrs by Western blot analysis. The class given is functional, cell-based. The gist of the method:
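Breast cancer cells given vehicle (0.1% DMSO) or compound, then lysed in RIPA buffer with PMSF and phosphatase inhibitors. BCA-quantified lysate (20–50 µg) run on 8 or 12% SDS-PAGE and transferred to PVDF. Blocked in 5% BSA, probed overnight at 4 °C for PARP and cleaved caspase-7, HRP secondary, ECL detection. β-actin as loading control.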

The nature of series [8]: Toxicity in mouse xenografted with human MDA-MB-231-4175 cells assessed as morphological change in heart at 5 to 15 mg/kg, […] once daily for 20 days by HE staining based assay. The class given is organism-based. Particulars: in vivo, iv, 480 h, dose 5-15 mg/kg, time 20 day. The procedure, abridged:
(§2)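 Female NOD-SCID mice aged 4–5 weeks, given 2×10^6–3×10^6 MDA-MB-231-4175 cells subcutaneously in the flank. At about 100 mm³ tumour volume, randomised n=6/group: vehicle (PBS with 15% Cremophor EL), 5 or 15 mg/kg intraperitoneally daily. Killed at day 20; heart, liver, spleen, lung and kidney collected for morphological examination.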

Series [9] can be described thus: Toxicity in mouse xenografted with human MDA-MB-231-4175 cells assessed as morphological change in spleen at 5 to 15 mg/kg, […] once daily for 20 days by HE staining based assay. The class given is organism-based. Particulars: in vivo, iv, 480 h, dose 5-15 mg/kg, time 20 day. The procedure, abridged:
as §2

The next series deals with Breast cancer cell line. The series is described as follows: Antitumor activity against patient-derived breast cancer cells xenografted in NOD/SCID mouse assessed as reduction in Bcl-xL expression at 5 to 15 mg/kg, iv administered once daily for 20 days by Western blotting analysis. The class given is functional, organism-based. Particulars: Homo sapiens, dose 5-15 mg/kg, time 20.0 day.

Broadly, the IC50 is the point on the concentration scale where inhibition reaches its midpoint.

`O=C(Cc1c(-c2ccccc2)nc2ccccn12)Nc1ccc2c(c1)S(=O)(=O)C=C2`: the IC50 came out at 1.6 µM with MGC-803, 1.1 µM with A549 and 7.22 µM in the series on MCF7. The result in the series on MDA231-LM2-4175 [1], in the series with MDA231-LM2-4175 [7] and in the series on Breast cancer cell line was Active. Besides, the inhibition result in series [2] was “Dose-Dependent Effect”. Further, the result in the series on MDA-MB-231 was inactive. Further, the inhibition entry in [3] was “inactive”. In addition, the inhibition result (in [4]; in series [5]; in the series with MDA-MB-468) was “Active” throughout. Further, the Activity is given as 1.1% in [6], “Non-Toxic” in [8] and “Non-Toxic” in series [9].
